# Article PMC11362645 (International Journal for Parasitology: Parasites and …, 2024)
# Marks after values point to notes of the source that are not given here.
# Columns and labels:
# [1] = system: Madin-Darby bovine kidney (MDBK) cells; assay: In vitro MTT cytotoxicity assay on MDBK cells; format: cell-based; conditions: MDBK cells; for Maximum non-toxic concentration: highest concentration with no significant effect on cell viability
# Procedure, shortened: (§1)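 MDBK cells (NBL-1) were kept in MEM with 10% FBS and penicillin/streptomycin at 37 °C, 5% CO2, and passaged with Accutase at ~70% confluence. Cells were seeded at 2×10^4/well and grown 24 h. Test compound was added at final 0.1, 1, 10, 50 or 100 μM, with a DMSO solvent control, for 24 h. MTT was added for 2 h, formazan dissolved in 99% isopropanol, and A562 read. Viability = compound/DMSO ×100. Maximum non-toxic concentration = highest concentration with no significant viability effect. Three repeats.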
# [2] = In vitro MTT cytotoxicity assay on MDBK cells; format: cell-based, bovine; conditions: bovine, MDBK cells (NBL-1 strain)
# Procedure, shortened: as §1
# E. tenella sporozoites = assay: In vitro viability assay for E. tenella sporozoites; format: cell-based, Eimeria tenella; conditions: 24 h, DMSO-treated group = 100%
# Procedure, shortened: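 E. tenella OPU strain oocysts were sporulated in ~0.1% potassium dichromate at 28 °C and hypochlorite-treated. Sporocysts were excysted for 1–2 h at 41 °C in HBSS with 1% taurodeoxycholic acid and 0.25% trypsin. Sporozoites at 5×10^6/ml in phenol-red-free RPMI 1640 with antibiotics got test compound (screen 100 μM; IC50 range 1–100 μM) for 24 h at 37 °C, 5% CO2. Cell Count Reagent SF was then added for 3 h. Viability was expressed relative to DMSO = 100%.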
# [3] = commercially available pure compounds at 100 μM
Compound,"Average cell viability (%) ([1]; 0.1 μM, 24 h, MTT)","Average cell viability (%) ([1]; 1 μM, 24 h, MTT)","Average cell viability (%) ([1]; 10 μM, 24 h, MTT)","Average cell viability (%) ([1]; 50 μM, 24 h, MTT)","Average cell viability (%) ([1]; 100 μM, 24 h, MTT)",Maximum non-toxic concentration [1] [µM],"viability at 24 h, 0.1 µM [2] [%]","viability at 24 h, 1 µM [2] [%]","viability at 24 h, 10 µM [2] [%]","viability at 24 h, 50 µM [2] [%]","viability at 24 h, 100 µM [2] [%]",Sporozoite viability (E. tenella sporozoites; natural components at 100 μM),"Concentration that significantly reduced the viability of MDBK cells ([1]; 24 h, MTT)",Sporozoite viability (E. tenella sporozoites; [3])
"COc1cc(CCc2ccccc2O)cc(OC)c1O [Component A-2, 4,2′-Dihydroxy-3,5-dimethoxydihydrostilbene]",98.7,105.9,107.0,103.4%,107.3%,100,,,,,,,,
"Oc1cc(O)c2c(c1)O[C@H](c1ccc(O)c(O)c1)[C@H](O)C2 [Component A-3, Epicatechin]",,,,,,100,103,91,92.3,109,108,,,
"O=c1c(O[C@@H]2O[C@H](CO)[C@@H](O)[C@H](O)[C@H]2O)c(-c2ccc(O)c(O)c2)oc2cc(O)cc(O)c12 [Component A-4, Isoquercitrin]",,,,,,100,98,110,104,109,104,,,
"Oc1cc(O)cc(/C=C/c2ccccc2)c1 [Component A-5, Pinosylvin]",,,,,,100,103,102,103,110,106,,,
"C[C@H]1[C@H](C)CC[C@]2(CO)CC[C@]3(C)C(=CC[C@@H]4[C@@]5(C)CC[C@H](O)C(C)(C)[C@@H]5CC[C@]43C)[C@H]12 [Component B-1, Uvaol]",,,,,,10,95.6,99.9,110,55.9,36.2,,,
"CC1(C)CC[C@]2(C)CC[C@]3(C)C(=CC[C@@H]4[C@@]5(C)CC[C@H](O)C(C)(C)[C@@H]5CC[C@]43C)[C@@H]2C1 [Component C-1, β-Amyrin]",,,,,,100,78.1,82.6,88.6,87.7,82.4,no significant effect,,
"COc1ccc(-c2cc(=O)c3c(O)c(C)c(OC)cc3o2)cc1 [Component C-2, 8-Demethyleucalyptin]",97.8,92.5,98.7,85.2* %,80.8* %,10,,,,,,,,
"O=C(CCc1ccc(O)cc1)c1c(O)cc(O[C@@H]2O[C@H](CO)[C@@H](O)[C@H](O)[C@H]2O)cc1O [Component C-6, Trilobatin]",89.1,90.7,91.4,92.9%,93.6%,100,,,,,,,,
"O=C(CCc1ccc(O)cc1)c1c(O)cc(O)cc1O[C@@H]1O[C@H](CO)[C@@H](O)[C@H](O)[C@H]1O [Component C-7, Phlorhizin]",87.9,90.9,98.2,95.8%,107.4%,100,,,,,,,,
"O=C1C[C@@H](c2ccc(O)cc2)Oc2cc(O)cc(O)c21 [Component D-1, Naringenin]",,,,,,100,92.2,97.3,99.3,109,107,,,
"Oc1cc(O)c2c(c1)O[C@H](c1cc(O)c(O)c(O)c1)[C@@H](O)C2 [Component F-1, Gallocatechin]",,,,,,100,80.8,81.4,93.9,92.6,85.2,,,
"COC1OC(CO)C(O)C(O)C1O (stereo not drawn) [Component F-2, β-Methylglucoside]",99.2,102.1,104.6,102.0%,104.9%,100,,,,,,,,
"O=c1c(O[C@@H]2O[C@@H](CO)[C@H](O)[C@H]2O)c(-c2ccc(O)c(O)c2)oc2cc(O)cc(O)c12 [Component G-1, Avicularin]",,,,,,100,94.6,96.9,88.5,104,89.5,,,
"COc1cc(C)cc(O)c1 [Component H-1, 3-Methoxy-5-methylphenol]",,,,,,100,106,109,106,113,112,,,
"Cc1cc(O)cc(O)c1 [Component H-2, 5-Methylbenzene-1,3-diol]",,,,,,100,92,95.3,94.8,93.4,93.3,,,
"C[C@@H]1O[C@@H](O[C@H]2[C@H](O)[C@@H](O)[C@H](OC[C@H]3O[C@@H](OC(=O)[C@]45CCC(C)(C)C[C@H]4C4=CC[C@@H]6[C@@]7(C)CC[C@H](O[C@@H]8OC[C@H](O)[C@H](O)[C@H]8O[C@@H]8O[C@H](CO)[C@@H](O)[C@H](O)[C@H]8O)[C@@](C)(CO)[C@@H]7CC[C@@]6(C)[C@]4(C)CC5)[C@H](O)[C@@H](O)[C@@H]3O)O[C@@H]2CO)[C@H](O)[C@H](O)[C@H]1O [Component I-1, Cauloside G]",100.7,103.3,103.7,97.0%,89.4%,100,,,,,,,,
"OC[C@H]1O[C@@H](Oc2ccc(O)cc2)[C@H](O)[C@@H](O)[C@@H]1O [E−1, Arbutin]",,,,,,100,83.1,86.4,87.1,108,102,,,
"Oc1cc(O)c2c(c1)OC(c1ccc(O)c(O)c1)C(O)C2 (stereo not shown) [E−2, Catechin]",101.1,102.5,109.8,104.9%,114.0%,100,,,,,,,,
"CC[C@@H](C(=O)[C@@H](C)[C@@H](O)[C@H](C)CCc1ccc(C)c(O)c1C(=O)O)[C@H]1O[C@](CC)([C@H]2CC[C@](O)(CC)[C@H](C)O2)C[C@@H]1C [lasalocid, reference compound]",,,,,,1,107,110,54.3,1.1,0.4,,higher than 10 μM,
"C[C@H]1[C@H](C)CC[C@]2(C)CC[C@]3(C)C(=CC[C@@H]4[C@@]5(C)CC[C@H](O)C(C)(C)[C@@H]5CC[C@]43C)[C@H]12 [α-amyrin, reference compound]",,,,,,,,,,,,,,did not significantly reduce
"CC1(C)CC[C@]2(C)CC[C@]3(C)C(=CC[C@@H]4[C@@]5(C)CC[C@H](O)C(C)(C)[C@@H]5CC[C@]43C)[C@@H]2C1 [β-amyrin, reference compound]",,,,,,,,,,,,,,did not significantly reduce
